Entries after “also recorded” stand apart in the source; their conditions may differ. Where a SMILES comes first, the peptide text is derived from it. The star is where a group is joined. Cbz = O=C(OCc1ccccc1)*; CHN2 = [N-]=[N+]=C*
Key:
IdeS [1] = target: T1, IdeS (Streptococcus pyogenes, UniProt Q9F1R7); conditions: cited from earlier work
T1 sequence (Q9F1R7 30-339): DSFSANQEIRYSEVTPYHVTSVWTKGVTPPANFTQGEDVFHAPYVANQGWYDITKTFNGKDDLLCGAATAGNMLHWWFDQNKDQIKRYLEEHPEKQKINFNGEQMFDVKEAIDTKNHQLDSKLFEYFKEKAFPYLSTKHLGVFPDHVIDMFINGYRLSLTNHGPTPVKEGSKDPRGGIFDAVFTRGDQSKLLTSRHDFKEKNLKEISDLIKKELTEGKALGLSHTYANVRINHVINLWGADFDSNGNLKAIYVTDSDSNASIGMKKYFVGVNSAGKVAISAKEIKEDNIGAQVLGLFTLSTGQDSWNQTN

[2] = target: T2, streptococcal cysteine protease SpeB (Streptococcus pyogenes serotype M1, UniProt P0C0J1); assay: SpeB activity assay; type: biochemical, S. pyogenes; conditions: SpeB 0.28 μM, 4.8 × 10^3 molar excess of peptide/analogue
T2 sequence (P0C0J1 146-398): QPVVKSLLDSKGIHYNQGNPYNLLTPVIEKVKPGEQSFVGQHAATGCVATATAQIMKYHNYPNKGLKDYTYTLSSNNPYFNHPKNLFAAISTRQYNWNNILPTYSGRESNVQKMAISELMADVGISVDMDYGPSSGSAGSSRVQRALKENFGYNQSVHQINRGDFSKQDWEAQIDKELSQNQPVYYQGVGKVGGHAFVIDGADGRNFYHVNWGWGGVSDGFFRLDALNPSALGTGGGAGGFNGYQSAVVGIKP
Method in brief: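 SpeB was purified from S. pyogenes strain 5448 culture medium by ammonium sulfate precipitation and ion exchange. It was activated with 2 mM DTT for 30 min at 37 °C, and active amount was set by E-64 active-site titration. Enzyme was preincubated 15 min at RT with test compound (stock 30 mM in 50% DMSO/phosphate pH 7.4). BPFA was then added (1 mM solution, 0.1 M phosphate pH 6) and OD405 change recorded. Triplicates.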

papain [3] = target: T3, papain (Carica papaya, UniProt P00784); assay: Papain activity assay; type: biochemical; conditions: papain 0.9 μM, 4.8 × 10^3 molar excess of peptide/analogue
T3 sequence (P00784 134-345): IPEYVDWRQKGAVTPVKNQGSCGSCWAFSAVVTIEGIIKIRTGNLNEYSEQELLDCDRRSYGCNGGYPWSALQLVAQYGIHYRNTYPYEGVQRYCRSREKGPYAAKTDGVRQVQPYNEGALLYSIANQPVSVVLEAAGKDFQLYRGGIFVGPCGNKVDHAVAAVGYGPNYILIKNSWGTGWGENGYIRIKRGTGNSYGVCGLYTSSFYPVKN
Method in brief: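 Papain was taken up in pH 6.2 phosphate buffer with EDTA and DTT. It was preincubated 10 min at RT with test compound (stock 30 mM in 50% DMSO/phosphate pH 6.2). Substrate (stock 100 mM in DMSO) was added, then 2 h at 37 °C. Reactions were stopped with glacial acetic acid and cleavage read as Abs405. Duplicates were run on two separate occasions.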

IdeS [4] = target: T1, IdeS; type: biochemical; conditions: for inhibitory activity toward IdeS (Figure 4): IdeS 0.8 μM, 4.8 × 10^3 molar excess of peptide/analogue, IgG1 substrate
Method in brief: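 Recombinant His-Trx-IdeS was expressed in E. coli BL21, the tag removed with TEV protease, and purified by Ni2+-resin and size exclusion. Enzyme was preincubated with test compound (stock 30 mM in 50% DMSO/phosphate pH 7.4) 15 min at RT. Human IgG1 was added, then 20 min at 37 °C, stopped with iodoacetamide. Protein A-CM5 SPR was read at 190 s post-injection against no-enzyme controls, converted to fraction active IdeS via a standard curve. Triplicates.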

papain [5] = target: T3, papain; assay: Determination of inhibition constants; type: biochemical; conditions: 5 μM papain, Nα-benzoyl-DL-arginine 4-nitroanilide 0.25-6 mM
Method in brief: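 Initial velocities were measured with or without inhibitor at Nα-benzoyl-DL-arginine 4-nitroanilide 6, 3, 1, 0.5 or 0.25 mM and 5 μM papain. Ki was derived by nonlinear regression fitted to a competitive inhibition model.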

## CC(C)C[C@H](NC(=O)C1OC1C(=O)O)C(=O)NCCCCN=C(N)N (stereo in doubt) [E64, 1-[N-[(3-trans-carboxyoxirane-2-carbonyl)-L-leucyl]amino]-4-guanidinobutane]
IdeS [1]
  inhibition of IdeS by known inhibitors: not inhibited

## CC(C)C[C@H](N)C(=O)NCC(=O)N1CCC[C@@H](N2CCC[C@H]2C(N)=O)C1 [(R)-LGpipP]
[2]
  inhibitory effect on SpeB activity (Figure 5A): inhibited SpeB activity
Papain [3]
  inhibitory effect on papain activity (Figure 5B): most active analogue

## CC(C)C[C@H](N)C(=O)N1CCC[C@@H](NCC(N)=O)C1 [(R)-LpipG, (−)-2-[(1-L-Leucinyl-(R)-piperidin-3-yl)amino]acetamide]
IdeS [4]
  inhibitory activity toward IdeS (Figure 4): most potent inhibitors; also recorded: potent inhibitors of IdeS
[2]
  inhibitory effect on SpeB activity (Figure 5A): do not inhibit SpeB
Papain [3]
  inhibitory effect on papain activity (Figure 5B): hardly affecting papain
Papain [5]
  effect on initial velocities of papain activity: remained unchanged

## NC(=O)[C@@H]1CCCN1C(=O)CN[C@@H]1CCCNC1 [(R)-pipGP]
IdeS [4]
  inhibitory activity toward IdeS (Figure 4): most potent inhibitors; also recorded: most active inhibitors of IdeS
[2]
  inhibitory effect on SpeB activity (Figure 5A): no inhibitory activity
Papain [3]
  inhibitory effect on papain activity (Figure 5B): even more active toward papain

## CC(C)C[C@H](N)C(=O)NCC(=O)N1CCC[C@H](N2CCC[C@H]2C(N)=O)C1 [(S)-LGpipP]
[2]
  inhibitory effect on SpeB activity (Figure 5A): inhibited SpeB activity

## CCN(CC(N)=O)[C@H]1CCCN(C(=O)[C@H](CC(C)C)NC(=O)[C@@H](N)CC(C)C)C1 [(S)-LLpipEtG]
[2]
  inhibitory effect on SpeB activity (Figure 5A): clearly improved degree of inhibition

## CC(C)C[C@H](N)C(=O)N1CCC[C@H](NCC(=O)N2CCC[C@H]2C(N)=O)C1 [(S)-LpipGP]
IdeS [4]
  inhibitory activity toward IdeS (Figure 4): most potent inhibitors; also recorded: most active inhibitors of IdeS
[2]
  inhibitory effect on SpeB activity (Figure 5A): no inhibitory activity
Papain [3]
  inhibitory effect on papain activity (Figure 5B): even more active toward papain

## NC(=O)CN[C@H]1CCCNC1 [(S)-pipG, (+)-2-((S)-Piperidin-3-ylamino)acetamide]
IdeS [4]
  inhibitory activity toward IdeS (Figure 4): most potent inhibitors; also recorded: potent inhibitors of IdeS
IdeS [4]; binding energy per atom considered
  ligand efficiency (LE) for IdeS inhibition: most favorable peptide analogue in the series
[2]
  inhibitory effect on SpeB activity (Figure 5A): do not inhibit SpeB
Papain [3]
  inhibitory effect on papain activity (Figure 5B): hardly affecting papain
Papain [5]
  effect on initial velocities of papain activity: remained unchanged

## NC(=O)[C@@H]1CCCN1C(=O)CN[C@H]1CCCNC1 [(S)-pipGP]
IdeS [4]
  inhibitory activity toward IdeS (Figure 4): most potent inhibitors

## Cc1ccc(S(=O)(=O)N[C@@H](CCCCN)C(=O)CCl)cc1 [TLCK, tosyl lysyl chloromethyl ketone]
IdeS [1]
  inhibition of IdeS by known inhibitors: reported to inhibit IdeS

## Cc1ccc(S(=O)(=O)N[C@@H](Cc2ccccc2)C(=O)CCl)cc1 [TPCK, tosyl phenylalanyl chloromethyl ketone]
IdeS [1]
  inhibition of IdeS by known inhibitors: reported to inhibit IdeS

## CC(C)CC(NC(=O)OCc1ccccc1)C(=O)NC(C(=O)NCC(=O)C=[N+]=[N-])C(C)C (stereo not drawn) [Z-LVG CHN2, N-benzyloxycarbonyl-leucyl-valyl-glycine diazomethylketone] (Cbz-Leu-Val-Gly-CHN2; configuration not given here)
IdeS [1]
  inhibition of IdeS by known inhibitors: reported to inhibit IdeS

— PMC3310199 (Journal of Medicinal Chemistry, 2012)
